Calls of active or inactive are those of the source. The calls are words filed in the database; no cut-off is given here.
Tests used:
NCI-H292 [1] = experiment: Antiproliferative activity against human NCI-H292 cells after 3 days by SRB assay; format: functional, cell-based; conditions: NCI-H292, 72 h
NCI-H292 [2] = experiment: Antiproliferative activity against gefitinib resistant human NCI-H292 cells after 3 days by SRB assay; format: functional, cell-based; conditions: NCI-H292, 72 h
SNU-638 = experiment: Antiproliferative activity against human SNU638 cells after 3 days by SRB assay; format: functional, cell-based; conditions: SNU-638, 72 h
Method in brief: (§1)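 Cells seeded at 5 × 10^4 cells/mL and exposed to a range of concentrations for 3 days. Fixed with 10% TCA, then SRB stain read. Growth expressed as % of solvent-treated control. IC50 obtained by nonlinear regression of percent survival versus concentration.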

PC-3 = experiment: Antiproliferative activity against human PC3 cells after 3 days by SRB assay; format: functional, cell-based; conditions: PC-3, 72 h; method in brief: as §1
A549 [3] = experiment: Antiproliferative activity against human A549 cells assessed as reduction in colonies after treatment for 24 hrs measured after 14 days using Giemsa staining; format: functional, cell-based
Method in brief: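 A549 plated at 100 cells per 35 mm dish. After 24 h, medium with compound added for 24 h, then PBS wash and 14 days' growth in drug-free medium. Colonies methanol-fixed, Giemsa-stained, counted, and expressed as % of DMSO-treated control.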

A549 [4] = experiment: Cell cycle arrest in human A549 cells assessed as accumulation at Sub-G1 phase at 5 nM after 24 hrs by propidium iodide staining-based flow cytometric analysis (reference value: 0.2 %); format: functional
A549 [5] = experiment: Cell cycle arrest in human A549 cells assessed as accumulation at S phase at 5 nM after 24 hrs by propidium iodide staining-based flow cytometric analysis (reference value: 31.6 %); format: functional
A549 [6] = experiment: Cell cycle arrest in human A549 cells assessed as accumulation at G2/M phase at 5 nM after 24 hrs by propidium iodide staining-based flow cytometric analysis (reference value: 18.9 %); format: functional
A549 [7] = experiment: Cell cycle arrest in human A549 cells assessed as accumulation at Sub-G1 phase at 100 nM after 24 hrs by propidium iodide staining-based flow cytometric analysis (reference value: 0.2 %); format: functional
A549 [8] = experiment: Cell cycle arrest in human A549 cells assessed as accumulation at S phase at 100 nM after 24 hrs by propidium iodide staining-based flow cytometric analysis (reference value: 31.6 %); format: functional
A549 [9] = experiment: Cell cycle arrest in human A549 cells assessed as accumulation at S phase at 5 nM after 48 hrs by propidium iodide staining-based flow cytometric analysis (reference value: 31.6 %); format: functional
A549 [10] = experiment: Cell cycle arrest in human A549 cells assessed as accumulation at Sub-G1 phase at 20 nM after 48 hrs by propidium iodide staining-based flow cytometric analysis (reference value: 0.2 %); format: functional
A549 [11] = experiment: Cell cycle arrest in human A549 cells assessed as accumulation at G2/M phase at 20 nM after 48 hrs by propidium iodide staining-based flow cytometric analysis (reference value: 18.9 %); format: functional
A549 [12] = experiment: Cell cycle arrest in human A549 cells assessed as accumulation at G0/G1 phase at 100 nM after 48 hrs by propidium iodide staining-based flow cytometric analysis (reference value: 49.6 %); format: functional
A549 [13] = experiment: Downregulation of cyclin E expression in human A549 cells at G1 phase at 5 to 100 nM after 24 to 48 hrs by Western blot analysis; format: functional, cell-based
Method in brief: (§2)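 A549 cells treated with a range of concentrations for 24 or 48 h. Lysates run on 6–15% SDS-PAGE and blotted to PVDF, blocked in 5% milk/PBST. Primary antibodies overnight at 4 °C, secondary 2 h at room temperature, ECL detection. Representative of three independent experiments.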

A549 [14] = experiment: Downregulation of cyclin A expression in human A549 cells at G1 phase at 5 to 100 nM after 24 to 48 hrs by Western blot analysis; format: functional, cell-based; method in brief: as §2
A549 [15] = experiment: Inhibition of Akt-signaling in human A549 cells at 5 to 40 nM after 24 hrs by Western blot analysis; format: cell-based
Method in brief: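 A549 cells exposed for 24 or 48 h to a range of concentrations. Akt/mTOR pathway proteins in lysates assessed by Western blot (SDS-PAGE, PVDF, ECL detection).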

[16] = target: Epidermal growth factor receptor (Homo sapiens) (UniProt P00533); experiment: Inhibition of EGFR phosphorylation in […]-stimulated human A549 cells pretreated at 20 nM by Western blot analysis; format: cell-based
Method in brief: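 A549 cells serum-starved 24 h, pretreated with 20 nM for 2 h, then stimulated with EGF (10 ng/mL) for 10 min. EGFR, Akt and ERK phosphorylation and levels assessed by Western blot.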

[17] = target: Hepatocyte growth factor receptor (Homo sapiens) (UniProt P08581); experiment: Inhibition of c-Met-mediated FKHRL1 phosphorylation in HGF-stimulated human A549 cells pretreated at 5 to 100 nM by Western blot analysis; format: cell-based
Method in brief: (§3)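 A549 cells pretreated for 2 h with the compound at 5, 20 or 100 nM, then stimulated with HGF (50 ng/mL) for 10 min. c-Met and its downstream signalling proteins read by Western blot (SDS-PAGE, PVDF transfer, ECL detection).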

[18] = target: Hepatocyte growth factor receptor (Homo sapiens) (UniProt P08581); experiment: Inhibition of c-Met-mediated MTOR phosphorylation in HGF-stimulated human A549 cells pretreated at 5 to 100 nM by Western blot analysis; format: cell-based; method in brief: as §3
[19] = target: Hepatocyte growth factor receptor (Homo sapiens) (UniProt P08581); experiment: Inhibition of c-Met-mediated p70S6K phosphorylation in HGF-stimulated human A549 cells pretreated at 5 to 100 nM by Western blot analysis; format: cell-based; method in brief: as §3

Hepatocyte growth factor receptor (Homo sapiens), sequence (P08581 whole entry): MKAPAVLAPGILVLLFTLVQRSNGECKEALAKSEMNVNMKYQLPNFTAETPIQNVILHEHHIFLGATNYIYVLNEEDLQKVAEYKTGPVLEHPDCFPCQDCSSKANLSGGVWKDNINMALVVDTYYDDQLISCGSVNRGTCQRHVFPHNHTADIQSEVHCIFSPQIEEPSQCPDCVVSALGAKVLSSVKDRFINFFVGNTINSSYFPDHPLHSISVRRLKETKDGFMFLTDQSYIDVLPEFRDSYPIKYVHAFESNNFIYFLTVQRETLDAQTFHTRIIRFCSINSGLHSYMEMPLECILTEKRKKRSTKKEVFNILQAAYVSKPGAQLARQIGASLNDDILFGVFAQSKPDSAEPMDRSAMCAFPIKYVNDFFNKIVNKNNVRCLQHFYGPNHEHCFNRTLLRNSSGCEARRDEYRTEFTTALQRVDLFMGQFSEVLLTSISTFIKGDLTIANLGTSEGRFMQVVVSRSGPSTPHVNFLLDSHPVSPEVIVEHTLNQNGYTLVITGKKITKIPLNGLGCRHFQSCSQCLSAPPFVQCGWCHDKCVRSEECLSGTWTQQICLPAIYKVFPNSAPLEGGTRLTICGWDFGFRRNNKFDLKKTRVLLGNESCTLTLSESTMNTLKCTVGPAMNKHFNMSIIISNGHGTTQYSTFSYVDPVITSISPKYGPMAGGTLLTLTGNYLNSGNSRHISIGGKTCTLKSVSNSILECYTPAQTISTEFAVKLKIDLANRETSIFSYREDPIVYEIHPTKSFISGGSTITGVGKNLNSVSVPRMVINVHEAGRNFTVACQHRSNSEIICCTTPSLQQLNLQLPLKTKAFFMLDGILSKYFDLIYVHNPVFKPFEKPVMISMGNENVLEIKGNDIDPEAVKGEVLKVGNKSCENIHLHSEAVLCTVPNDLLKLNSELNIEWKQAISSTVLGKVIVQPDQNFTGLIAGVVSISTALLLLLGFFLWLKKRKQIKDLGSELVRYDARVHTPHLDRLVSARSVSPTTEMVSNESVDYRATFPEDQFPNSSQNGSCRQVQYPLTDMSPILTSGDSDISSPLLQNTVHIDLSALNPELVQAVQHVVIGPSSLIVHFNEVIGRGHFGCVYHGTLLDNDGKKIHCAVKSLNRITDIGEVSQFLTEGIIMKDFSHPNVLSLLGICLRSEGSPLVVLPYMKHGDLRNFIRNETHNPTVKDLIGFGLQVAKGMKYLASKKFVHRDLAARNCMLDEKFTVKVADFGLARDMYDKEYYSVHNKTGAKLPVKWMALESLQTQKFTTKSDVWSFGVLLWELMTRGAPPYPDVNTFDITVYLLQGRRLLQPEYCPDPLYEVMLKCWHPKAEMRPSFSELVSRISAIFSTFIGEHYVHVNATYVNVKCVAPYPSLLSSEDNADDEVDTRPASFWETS
Epidermal growth factor receptor (Homo sapiens), sequence (P00533 whole entry): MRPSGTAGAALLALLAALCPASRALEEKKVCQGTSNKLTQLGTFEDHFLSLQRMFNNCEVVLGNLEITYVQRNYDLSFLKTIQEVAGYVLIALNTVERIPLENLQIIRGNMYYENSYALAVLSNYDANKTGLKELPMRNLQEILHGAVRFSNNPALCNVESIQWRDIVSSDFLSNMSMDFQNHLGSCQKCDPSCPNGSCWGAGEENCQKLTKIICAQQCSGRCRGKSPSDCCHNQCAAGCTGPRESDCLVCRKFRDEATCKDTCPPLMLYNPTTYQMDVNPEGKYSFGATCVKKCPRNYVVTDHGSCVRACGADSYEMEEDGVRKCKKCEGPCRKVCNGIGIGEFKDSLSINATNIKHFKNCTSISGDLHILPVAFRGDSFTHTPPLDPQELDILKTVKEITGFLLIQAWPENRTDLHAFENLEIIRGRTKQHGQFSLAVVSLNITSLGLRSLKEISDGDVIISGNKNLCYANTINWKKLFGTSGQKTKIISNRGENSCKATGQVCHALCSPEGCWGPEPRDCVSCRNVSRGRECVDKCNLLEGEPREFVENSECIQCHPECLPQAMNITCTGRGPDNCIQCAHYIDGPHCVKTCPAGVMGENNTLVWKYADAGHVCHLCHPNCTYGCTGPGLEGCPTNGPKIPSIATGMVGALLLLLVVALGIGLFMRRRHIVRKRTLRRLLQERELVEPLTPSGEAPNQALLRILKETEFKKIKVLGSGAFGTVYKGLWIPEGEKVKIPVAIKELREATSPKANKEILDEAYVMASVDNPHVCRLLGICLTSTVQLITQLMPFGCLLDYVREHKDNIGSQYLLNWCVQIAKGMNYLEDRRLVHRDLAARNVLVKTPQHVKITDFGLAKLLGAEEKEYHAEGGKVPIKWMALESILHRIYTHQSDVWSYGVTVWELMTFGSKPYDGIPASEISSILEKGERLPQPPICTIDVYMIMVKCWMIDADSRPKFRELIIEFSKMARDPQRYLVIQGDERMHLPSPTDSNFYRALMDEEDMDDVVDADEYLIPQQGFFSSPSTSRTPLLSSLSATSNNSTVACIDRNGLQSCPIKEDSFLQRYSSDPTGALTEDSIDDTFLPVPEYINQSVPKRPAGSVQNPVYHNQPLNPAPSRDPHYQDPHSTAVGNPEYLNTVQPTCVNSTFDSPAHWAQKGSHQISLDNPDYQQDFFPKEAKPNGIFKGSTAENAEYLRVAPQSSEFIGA

`C=C(C)[C@@]12O[C@@]3(/C=C/C=C/CCCCC)O[C@@H]1[C@@H]1[C@@H]4O[C@]4(CO)[C@@H](O)[C@]4(O)C(=O)C(C)=C[C@H]4[C@@]1(O3)[C@H](C)[C@H]2OC(C)=O` [YUANHUADINE] was tested, and the IC50 (NCI-H292 [1]) was less than 1 pM, the IC50 (NCI-H292 [2]) was less than 1 pM and the IC50 (SNU-638) was greater than 20 µM. For the same compound, the IC50 (PC-3) was 7.4 µM, the Activity (A549 [3]) was “Active” and the Activity (A549 [4]) was 2%. The Activity (A549 [5]) was 5.5%, the Activity (A549 [6]) was 27.5% and the Activity (A549 [7]) was 0.3%. It also gave an Activity (A549 [8]) of 6.7%, an Activity (A549 [9]) of 12% and an Activity (A549 [10]) of 0.4%. For the same compound, the Activity (A549 [11]) was 22.2%, the Activity (A549 [12]) was 61.1% and the Activity (A549 [13]) was “Active”. The Activity (A549 [14]) was “Active”, the inhibition (A549 [15]) was “Active” and the inhibition [16] was “Active”. For the same compound, the inhibition [17] was “Active”, the inhibition [18] was “Active” and the inhibition [19] was “Active”.
